# Compound activity (PubChem BioAssay)
# TLR4-MyD88 BLA – inhibitors of TLR4-MyD88 association in cells, primary screen, cell-based, HeLa CL3-4, BLA complementation, FRET ratio. Toll-like receptor 4 (Homo sapiens) + Myeloid differentiation primary response protein …. HeLa CL3-4 TLR4/MyD88 BLA complementation. inhibition, % at 8.4 µM. actives 0.18% (n = 200,000). AID 861, 2007; in the data active means inhibition above about 25%;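 further: 0% = vehicle and 100% = reference inhibitor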
# Lipid droplet – inhibitors of hepatocyte lipid droplet formation, primary screen, imaging, high-throughput imaging, BODIPY stain. inhibition, % at 6.5 µM. AML12 mouse hepatocytes, oleate lipid droplets. actives 0.4% (n = 240,000);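 active means lipid droplet intensity inhibited by at least 50%, with more than 500 cells counted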
#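 Assay system: AML12 mouse liver cells | Compound: 6.5 µM single-point dosing | Schedule: Overnight exposure | Technique: Fluorescence imaging, 20x objective, two fields per well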
# TLR9-MyD88 block – inhibitors of TLR9-MyD88 association in cells, primary screen, cell-based, CHO, BLA complementation, fluorescence. AID 504734, 2011. actives 0.21% (n = 340,000). inhibition, % at 4.98 µM. CCF4 FRET ratio;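 active means inhibition above the mean over all tested compounds plus 3 SD, cut at about 21% in these data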;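 further: 0% = DMSO only wells and 100% = clavulanate BLA inhibitor control wells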
# Target sequence (Q99836 whole entry, looked up): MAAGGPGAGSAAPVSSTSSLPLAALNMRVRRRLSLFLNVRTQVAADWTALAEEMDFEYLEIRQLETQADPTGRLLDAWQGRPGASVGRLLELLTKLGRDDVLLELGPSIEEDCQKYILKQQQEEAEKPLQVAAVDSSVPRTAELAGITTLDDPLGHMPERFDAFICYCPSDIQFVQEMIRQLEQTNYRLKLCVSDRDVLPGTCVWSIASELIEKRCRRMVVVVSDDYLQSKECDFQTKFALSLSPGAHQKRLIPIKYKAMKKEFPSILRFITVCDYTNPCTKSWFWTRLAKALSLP
# Target sequence (Q9NR96 whole entry, looked up): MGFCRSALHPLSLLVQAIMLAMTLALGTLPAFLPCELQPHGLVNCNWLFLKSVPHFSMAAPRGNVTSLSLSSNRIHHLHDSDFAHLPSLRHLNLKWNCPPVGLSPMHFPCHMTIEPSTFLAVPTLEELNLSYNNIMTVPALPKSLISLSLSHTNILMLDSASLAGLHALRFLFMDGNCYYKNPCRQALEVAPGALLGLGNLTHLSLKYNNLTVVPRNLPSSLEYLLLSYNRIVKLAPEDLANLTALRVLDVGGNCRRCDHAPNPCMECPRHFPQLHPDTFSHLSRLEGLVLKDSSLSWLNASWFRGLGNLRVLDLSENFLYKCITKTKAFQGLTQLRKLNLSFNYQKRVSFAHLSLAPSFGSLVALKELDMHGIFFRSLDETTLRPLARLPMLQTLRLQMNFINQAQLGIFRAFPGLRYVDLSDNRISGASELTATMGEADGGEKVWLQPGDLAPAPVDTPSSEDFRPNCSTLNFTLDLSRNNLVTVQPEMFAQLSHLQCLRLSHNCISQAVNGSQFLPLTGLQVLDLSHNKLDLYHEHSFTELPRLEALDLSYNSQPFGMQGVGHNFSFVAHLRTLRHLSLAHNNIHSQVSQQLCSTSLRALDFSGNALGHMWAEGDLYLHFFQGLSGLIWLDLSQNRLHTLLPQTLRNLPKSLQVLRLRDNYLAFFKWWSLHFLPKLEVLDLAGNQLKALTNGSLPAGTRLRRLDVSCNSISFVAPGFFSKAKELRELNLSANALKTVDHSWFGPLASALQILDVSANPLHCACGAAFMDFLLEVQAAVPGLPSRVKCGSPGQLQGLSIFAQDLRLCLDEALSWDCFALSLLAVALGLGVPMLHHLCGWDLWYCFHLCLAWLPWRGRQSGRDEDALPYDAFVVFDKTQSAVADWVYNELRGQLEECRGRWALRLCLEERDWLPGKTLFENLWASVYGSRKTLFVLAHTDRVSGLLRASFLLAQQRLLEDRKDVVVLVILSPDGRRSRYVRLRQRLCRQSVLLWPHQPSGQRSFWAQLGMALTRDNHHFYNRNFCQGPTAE
# SR-BI uptake up – activators of SR-BI mediated DiI-HDL uptake, primary screen, ldlA[mSR-BI] CHO cells, DiI fluorescence; 3 h; 100 = double the neutral-control signal; activation, % at 12.5 µM; actives 0.096% (n = 320,000); AID 504775, 2011;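 active means mean replicate activation of at least 60% and every replicate at or above 60%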;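 further: 0% = median plate neutral-control signal and 100% = twice that signal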
#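 Test system: SR-BI-overexpressing, LDLR-lacking CHO cells; Also added: labelled HDL, 10 µg/mL; Measured by: bottom-read cell fluorescence after medium removal, ex 550/em 595 nm; Timing: 3 h uptake period with compound, 37 °C; Buffer or medium: F12, 0.5% BSA, 25 mM HEPES; Doses: single compound concentration, delivered by pin transfer.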
# SR-BI HDL uptake – inhibitors of SR-BI mediated HDL lipid uptake, primary screen, ldlA[mSR-BI] cells, fluorescence, single point; Scavenger receptor class B member 1 (Mus musculus), Q61009; ldlA[mSR-BI] CHO cells, DiI-HDL uptake fluorescence, 3 h; inhibition, % at 12.5 µM; actives 0.96% (n = 320,000); AID 488896, 2010;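 active means mean replicate inhibition of at least 70% and a set share of replicates each scoring 70 or more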;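 further: 0% = median of neutral control wells and 100% = median of positive control wells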
# NOD2-RIPK2 inh – NOD2-RIPK2 binding disruptors in cells, primary screen, fluorescence, CHO cells, BLA complementation. Receptor-interacting serine/threonine-protein kinase 2 (Homo sapiens), O43353. CCF4 ratio. inhibition, % at 4.98 µM. actives 0.38% (n = 360,000); in the data active means inhibition above about 21%;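 further: 0% = vehicle only and 100% = reference blocker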
# Numbers without * were called inactive; . = not tested or not shown. Sampled rows, rich in hits. Any-hit rate of the full collection: about 1.6%.
SMILES,TLR4-MyD88 BLA,Lipid droplet,TLR9-MyD88 block,SR-BI uptake up,SR-BI HDL uptake,NOD2-RIPK2 inh
Clc1nnc(NC2CCCCC2)c(Cl)c1Cl,.,.,-1,.,.,1
CN(C(=O)c1ccccc1)C1c2c(ccc3ccccc23)OCC1CO (stereo unspecified),.,-12,1,25,-25,-6
Cn1c(=O)[nH]c(=O)c2c1nc(N1CCN(c3ccccc3)CC1)n2CCSc1ncccn1,0,.,2,71*,-71,0
O=C(Cc1ccc(NC(=O)C2CCCN(C(=O)C3CCCC3)C2)cc1)Nc1cccc(C(=O)N2CCCC2)c1 (stereo unspecified),.,.,-9,-75,75*,1
CCCCCC(=O)Nc1nc(C)c(-c2csc(Nc3cc(Cl)ccc3C)n2)s1,-16,.,-5,-79,79*,-8
O=C(NCCCCNC(=O)c1ccccc1F)c1ccccc1F,.,9,-18,-75,75*,7
COc1ccc(C(C[N+](=O)[O-])C2(c3ccc(OC)c(OC)c3)C(=O)c3ccccc3C2=O)cc1 (stereo unspecified),15,2,19,6,-6,82*
Cn1c(C(=O)N2CCN(Cc3ccc4c(c3)OCO4)CC2)cc2sccc21,5,.,-9,18,-18,-4
O=C(/C=C/Nc1ccc(Oc2ccccc2Cl)cc1)c1ccco1,7,11,2,-24,24,1
COc1ccc2oc(-c3ccc(NC(=O)c4ccc(N5CCOCC5)c([N+](=O)[O-])c4)cc3)nc2c1,1,5,7,-65,65,6
Cc1ccc(NC(=O)/C=C/c2ccc(S(=O)(=O)N3CCOCC3)cc2)cc1S(=O)(=O)N(C)C,.,.,1,-86,86*,1
COc1ccc(-c2csc(NC(=O)c3ccccc3NS(=O)(=O)c3ccc(C)cc3)n2)cc1,1,-60,-1,-93,93*,0
Cc1c(C(=O)Nc2ccccc2)sc2nc(-c3ccccc3)cn12,4,32,1,-77,77*,1
COc1cccc(CN(C(=O)COc2ccc(Cl)cc2)C2CCS(=O)(=O)C2)c1 (stereo unspecified),.,-5,-20,6,-6,-11
O=C(NCC(c1cccs1)N1CCOCC1)c1cc(S(=O)(=O)N2CCOCC2)ccc1F (stereo unspecified),.,.,1,6,-6,-4
CCc1c(C)nc(/N=C(/NC(=O)c2ccccc2)Nc2ccccc2OC)[nH]c1=O,13,.,.,.,.,.
COc1ccccc1NC(=O)N(C)C[C@H]1Oc2ncc(Br)cc2C(=O)N([C@H](C)CO)C[C@H]1C,.,.,-3,.,.,-8
COc1ccc(CN2CCN(C(=O)C3CCN(S(=O)(=O)c4cccs4)CC3)CC2)c(OC)c1OC,0,-3,-6,-76,76*,-3
CC1(C)Cc2nc3sc4c(NCCO)ncnc4c3cc2CS1,.,0,-1,-79,79*,-10
C/C(CCc1oc2c(Br)cc(Br)cc2c1-c1ccc(C)o1)=N\O,13,-27,-4,-78,78*,-2
CCCNC(=S)N1CCN(c2nc(C)nc3sc4c(c23)CCCC4)CC1,-11,-5,6,-73,73*,-2
O=[N+]([O-])c1ccc(-c2c(-c3ccccc3)ncc3cc(F)ccc23)cc1,.,.,0,-86,86*,10
COc1cccc(-c2nc(Oc3cc(C)cc(C)c3)c3ccccc3n2)c1O,2,-6,.,.,.,.
Cc1nc2c(-c3ccc(F)cc3)c(C)nn2c(C)c1CCC(=O)Nc1ccc(F)cc1F,.,-3,-5,-75,75*,-1
N#C/C(=C\c1ccc(-c2ccc(F)cc2)o1)C(=O)Nc1nc(-c2cccs2)cs1,-4,-2,-1,-57,57,-6
SMILES,TLR4-MyD88 BLA,Lipid droplet,TLR9-MyD88 block,SR-BI uptake up,SR-BI HDL uptake,NOD2-RIPK2 inh
O=C(CCSc1nc(-c2ccc3c(c2)OCO3)cc(C(F)(F)F)n1)NCc1ccco1,-2,.,-6,-83,82*,-4
O=C(CNC(=O)c1cc(S(=O)(=O)N2CCCCC2)ccc1N1CCOCC1)Nc1ccc(F)c(F)c1,.,.,-6,25,-25,6
O=C(O)CCS(=O)(=O)c1nc(-c2cccs2)cc(C(F)(F)F)n1,3,-1,-2,6,-6,-8
O=C(c1oc2ccccc2c1N1CCCCC1)N1CCCCC1,1,-12,7,-78,78*,2
Cc1cc(C)c(NC(=O)CSc2nc3ccc(N4C(=O)c5ccccc5C4=O)cc3s2)c(C)c1,8,0,3,-74,74*,-2
CN(C(=O)c1ccc(NC(=O)Cc2cccc(NC(=O)C3CCN(C(=O)CCc4ccccc4)CC3)c2)cc1)C1CCCC1,.,.,6,-71,71*,-10
CCCCCCC(=O)Nc1nc(C)c(-c2csc(Nc3cc(OC)ccc3OC)n2)s1,-6,.,-14,-106,106*,-8
CCOC(=O)/C=C/C(=O)Nc1ccc(S(=O)(=O)Nc2c(C)cc(C)cc2C)cc1,-7,32,-6,-16,16,-12
C/C(=N\NC(=O)c1ccc(CSc2cccc3cccnc23)cc1)C1CCCCC1,7,-8,-4,-24,24,-10
Cc1cccc(C(=O)Oc2ccccc2/C=N/NC(=O)c2ccc(NC(=O)C(C)(C)C)cc2)c1,-11,-7,9,-87,87*,-6
COc1cc(OC)cc(-c2oc(=O)c3cc(OC)c(OC)cc3c2C#CCCCO)c1,.,.,8,-39,39,0
Cc1cccc(C(=O)NNC(=O)c2ccc(-c3ccccc3)cc2)c1,1,.,3,-80,80*,7
O=S(=O)(c1ccc(-c2ccon2)s1)N1CCN(c2ccncc2)CC1,.,12,.,.,.,.
CCc1cc2c(-c3ccccc3)cc(=O)oc2cc1OC(C)C(=O)O (stereo unspecified),.,3,-8,8,-8,-11
